In brackets after ≈: the same amount, converted by molar mass. Activity calls are given as the source filed them. No cut-off for these calls is given here.
Key:
[1] = test system: Mycobacterium tuberculosis; assay: Antitubercular activity against Mycobacterium tuberculosis H37Rv at 50 ug/mL by agar dilution assay; assay type: functional, organism-based
[2] = test system: Mycobacterium tuberculosis; assay: Antitubercular activity against Mycobacterium tuberculosis H37Rv by agar dilution assay; assay type: functional
Outline: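 Compounds 2-fold serially diluted into 7H10 agar tubes. H37Rv inoculum taken from fresh Lowenstein-Jensen slants, adjusted to 1 mg/mL wet weight in 0.05% Tween 80 saline, then diluted 10^-2 (about 10⁷ cfu/mL) and spotted onto the agar. Incubated at 37 °C; final read at 30 days. MIC is the lowest concentration giving complete growth inhibition per spot. Ofloxacin was the standard.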

Vero [3] = assay: Cytotoxicity against Vero cells at 100 ug/mL after 72 hrs by MTT assay; assay type: cell-based; conditions: chlorocebus sabaeus
Outline: (§1)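 VERO cells (from ATCC, maintained in-house) were seeded and grown at 37 °C in 5% CO₂/95% air. They were then exposed to the compound at 25, 50 and 100 µg/mL for 72 h.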

J774.A1 [4] = assay: Cytotoxicity against mouse […] cells at 12.5 ug/mL; assay type: cell-based
J774.A1 [5] = assay: Cytotoxicity against mouse […] cells at 25 ug/mL; assay type: cell-based
J774.A1 [6] = assay: Cytotoxicity against mouse […] cells at 50 ug/mL; assay type: cell-based
Vero [7] = assay: Cytotoxicity against Vero cells at 25 ug/mL after 72 hrs by MTT assay; assay type: cell-based; conditions: chlorocebus sabaeus; outline: as §1

Structure (SMILES) | MIC [2] [µg/mL] | other results
CC(C)O[C@@H]1C=C([C@H](O)c2ccc(F)cc2)C(=O)[C@@H](COC(=O)C(C)(C)C)O1 |  | Activity [1]: inactive
CC(C)O[C@@H]1C=C([C@H](O)c2ccc(C#N)cc2)C(=O)[C@@H](COC(=O)C(C)(C)C)O1 | 3.12 (≈ 7.77 µM) | Activity (Vero [3]): Non-toxic; Activity (J774.A1 [4]): Non-toxic; Activity (J774.A1 [5]): Non-toxic; Activity (J774.A1 [6]): Non-toxic
CCC[C@@H](O)C1=C[C@@H](OC(C)C)O[C@H](COC(=O)C(C)(C)C)C1=O | 25 (≈ 73 µM) | 
CCCCCCCCC[C@@H](O)C1=C[C@@H](OC(C)C)O[C@H](COC(=O)c2ccc([N+](=O)[O-])cc2)C1=O | 25 (≈ 50.9 µM) | 
CCCCCCCCC[C@@H](O)C1=C[C@@H](OC(C)C)O[C@H](COC(=O)C(C)(C)C)C1=O | 6.25 (≈ 14.7 µM) | Activity (Vero [7]): Toxic; Activity (J774.A1 [4]): Non-toxic; Activity (J774.A1 [5]): Non-toxic; Activity (J774.A1 [6]): Non-toxic
CC(C)O[C@@H]1C=C([C@H](O)c2ccc(F)cc2)C(=O)[C@@H](COC(=O)c2ccc([N+](=O)[O-])cc2)O1 | 25 (≈ 54.4 µM) | 
CC(C)O[C@@H]1C=C([C@H](O)c2ccc([N+](=O)[O-])cc2)C(=O)[C@@H](COC(=O)c2ccc([N+](=O)[O-])cc2)O1 | 25 (≈ 51.4 µM) | 
CCC[C@@H](O)C1=C[C@@H](OC(C)C)O[C@H](COC(=O)c2ccc([N+](=O)[O-])cc2)C1=O | 25 (≈ 61.4 µM) | 
CC(=O)OC[C@H]1O[C@H](OC(C)C)C=C([C@H](O)c2ccc([N+](=O)[O-])cc2)[C@@H]1O | 25 (≈ 65.6 µM) | 
CC(C)O[C@@H]1C=C([C@H](O)c2ccc(C(F)(F)F)cc2)C(=O)[C@@H](COC(=O)C(C)(C)C)O1 | 50 (≈ 112 µM) | 
CC(C)O[C@@H]1C=C([C@H](O)c2ccc(C#N)cc2)C(=O)[C@@H](COC(=O)c2ccc([N+](=O)[O-])cc2)O1 | 25 (≈ 53.6 µM) | 
CC(C)O[C@@H]1C=C([C@H](O)c2ccc(C#N)cc2)[C@H](O)[C@@H](COC(=O)C(C)(C)C)O1 |  | Activity [1]: inactive
CC(C)O[C@@H]1C=C([C@H](O)c2ccc([N+](=O)[O-])cc2)[C@H](O)[C@@H](COC(=O)c2ccc([N+](=O)[O-])cc2)O1 | 25 (≈ 51.2 µM) | 
CC(C)O[C@@H]1C=C([C@H](O)c2ccc(C(F)(F)F)cc2)C(=O)[C@@H](COC(=O)c2ccc([N+](=O)[O-])cc2)O1 | 25 (≈ 49.1 µM) | 
CC(C)O[C@@H]1C=C([C@H](O)c2ccc(C(F)(F)F)cc2)[C@H](O)[C@@H](COC(=O)c2ccc([N+](=O)[O-])cc2)O1 | 25 (≈ 48.9 µM) | 
CC(C)O[C@@H]1C=C([C@H](O)c2ccc(F)cc2)[C@H](O)[C@@H](COC(=O)C(C)(C)C)O1 | 25 (≈ 63.1 µM) | 
CC(C)O[C@@H]1C=C([C@H](O)c2ccc([N+](=O)[O-])cc2)C(=O)[C@@H](COC(=O)C(C)(C)C)O1 | 50 (≈ 119 µM) | 
CC(C)O[C@@H]1C=C([C@H](O)c2cccc([N+](=O)[O-])c2)[C@H](O)[C@@H](COC(=O)C(C)(C)C)O1 | 25 (≈ 59 µM) | 
CCCCCCCCC[C@@H](O)C1=C[C@@H](OC(C)C)O[C@H](COC(=O)C(C)(C)C)[C@H]1O | 1.56 (≈ 3.64 µM) | Activity (Vero [7]): Toxic; Activity (J774.A1 [4]): Non-toxic; Activity (J774.A1 [5]): Non-toxic; Activity (J774.A1 [6]): Non-toxic
CCCCCCCCC[C@@H](O)C1=C[C@@H](OC(C)C)O[C@H](COC(=O)c2ccc([N+](=O)[O-])cc2)[C@H]1O | 25 (≈ 50.6 µM) | 
CC(C)O[C@@H]1C=C([C@H](O)c2ccc(C(F)(F)F)cc2)[C@H](O)[C@@H](COC(=O)C(C)(C)C)O1 | 25 (≈ 56 µM) | 
CC(C)O[C@@H]1C=C([C@H](O)c2ccccc2[N+](=O)[O-])C(=O)[C@@H](COC(=O)C(C)(C)C)O1 | 50 (≈ 119 µM) | 
CC(C)O[C@@H]1C=C([C@H](O)c2cccc([N+](=O)[O-])c2)C(=O)[C@@H](COC(=O)C(C)(C)C)O1 | 50 (≈ 119 µM) | 
CC(C)O[C@@H]1C=C([C@H](O)c2ccc([N+](=O)[O-])cc2)[C@H](O)[C@@H](COC(=O)C(C)(C)C)O1 |  | Activity [1]: inactive
CC(=O)OC[C@H]1O[C@H](OC(C)C)C=C([C@H](O)c2ccc([N+](=O)[O-])cc2)C1=O | 1.56 (≈ 4.11 µM) | Activity (Vero [7]): Toxic; Activity (J774.A1 [4]): Non-toxic; Activity (J774.A1 [5]): Non-toxic; Activity (J774.A1 [6]): Non-toxic
CC(C)O[C@@H]1C=C([C@H](O)c2ccccc2[N+](=O)[O-])[C@H](O)[C@@H](COC(=O)C(C)(C)C)O1 | 25 (≈ 59 µM) | 

Reference: ChEMBL document CHEMBL1145391, “C-3 alkyl/arylalkyl-2,3-dideoxy hex-2-enopyranosides as antitubercular agents: synthesis, biological evaluation, and QSAR study” (J Med Chem, 2007)
